According to ChEMBL document CHEMBL1140923, “Discovery of imidazo[1,2-b]thiazole derivatives as novel SIRT1 activators” (J Med Chem, 2009):

Columns and labels:
[1] = AUC in C57BL/6 mouse at 100 mg/kg, po or 10 mg/kg, iv; assay type: ADME, organism-based; conditions: plasma
Summary of the method: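 Male C57BL/6 mice (18-22 g; 3 per dose group per time point), given 100 mg/kg po as the hydrochloride salt in 2% HPMC + 0.2% DOSS, or 10 mg/kg iv by tail vein in 10% ethanol/40% polyethylene glycol/50% H2O. Plasma was taken at 5, 30, 120 and 360 min after dosing and drug levels were measured.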

[2] = AUC in Sprague-Dawley rat at 100 mg/kg, po or 10 mg/kg, iv; assay type: ADME, organism-based; conditions: plasma
Summary of the method: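 Male Sprague-Dawley rats (250 g, 3 per dose group) received 100 mg/kg by oral gavage in 2% HPMC + 0.2% DOSS, or 10 mg/kg iv by tail vein in 10% ethanol/40% PEG/50% H2O. Blood was drawn at 0.033-24 h postdose for drug levels.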

[3] = tested on: Rattus norvegicus; assay: Antidiabetic activity in genetic Zucker fa/fa rat model assessed as increase in glucose disposal rate at 100 mg/kg, po daily once after 4 weeks by hyperinsulinemic-euglycemic clamp; assay type: functional
Summary of the method: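 Zucker fa/fa rats, cannulated 5 days beforehand and fasted 8 h, underwent the clamp after 4 weeks of dosing. [3-3H]glucose tracer was primed and infused, then insulin 25 (mU/kg)/min was started. Variable 50% dextrose held blood glucose at 100 mg/dL over 120 min, with tracer specific activity sampled at 110 and 120 min.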

AUC [1]: 7900 ng·h/mL
AUC [2]: 3700 ng·h/mL
Compound: O=C(Nc1ccccc1-c1cn2c(CN3CCNCC3)csc2n1)c1cnc2ccccc2n1
Activity [3]: 20%
